Experimental data: ChEMBL document CHEMBL1157867, “Synthesis of substituted acridinyl pyrazoline derivatives and their evaluation for anti-inflammatory activity” (Eur J Med Chem, 2010)

Legend:
[1] = tested on: Mus musculus; experiment: Analgesic activity in albino mouse assessed as decrease in acetic acid-induced writhing at 25 mg/kg, ip administered 30 mins before acetic acid challenge measured after 1 hr relative to control; format: functional; parameters: scale not given: the % may be the effect or the level left; settings: route intraperitoneal
Procedure, shortened: (§1)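 Mice of 15–25 g; compounds dissolved in propylene glycol. Acetic acid 0.5%, 0.25 mL/mouse, injected intraperitoneally 30 min after dosing. Mean number of writhes per group counted, and percent decrease versus control calculated after 60 min.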

[2] = tested on: Rattus norvegicus; experiment: Antiinflammatory activity in Charles Foster albino rat assessed as carrageenan-induced paw edema at 50 mg/kg, po administered 1 hr before carrageenan challenge measured after 3 hrs relative to control; format: functional
Procedure, shortened: (§2)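 Charles-Foster albino rats of either sex, pregnant females excluded, 70–95 days old, 120–175 g, food and water ad libitum. Groups of six. Compounds in propylene glycol given orally 1 h before 0.05 mL of 1% carrageenan in 0.9% saline, injected under the plantar aponeurosis of the right hind paw. Paw volume read by plethysmometer before and 3 h after injection. Inhibition (%) = (1 − Vt/Vc) × 100.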

[3] = tested on: Mus musculus; experiment: Analgesic activity in albino mouse assessed as decrease in acetic acid-induced writhing at 100 mg/kg, ip administered 30 mins before acetic acid challenge measured after 1 hr relative to control; format: functional; parameters: scale not given: the % may be the effect or the level left; settings: route intraperitoneal; procedure, shortened: as §1
[4] = tested on: Rattus norvegicus; experiment: Antiinflammatory activity in Charles Foster albino rat assessed as carrageenan-induced paw edema at 25 mg/kg, po administered 1 hr before carrageenan challenge measured after 3 hrs relative to control; format: functional; procedure, shortened: as §2
[5] = tested on: Mus musculus; experiment: Analgesic activity in albino mouse assessed as decrease in acetic acid-induced writhing at 50 mg/kg, ip administered 30 mins before acetic acid challenge measured after 1 hr relative to control; format: functional; parameters: scale not given: the % may be the effect or the level left; settings: route intraperitoneal; procedure, shortened: as §1
[6] = Toxicity in ip dosed albino mouse; format: organism-based; settings: in vivo, read-out: ALD50
Procedure, shortened: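 Acute lethal dose (ALD50) determined in albino mice of 15–25 g, given food pellets and water ad libitum. Compounds were dissolved in propylene glycol. The procedure followed a previously published method.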

[7] = tested on: Rattus norvegicus; experiment: Antiinflammatory activity in Charles Foster albino rat assessed as carrageenan-induced paw edema at 100 mg/kg, po administered 1 hr before carrageenan challenge measured after 3 hrs relative to control; format: functional; procedure, shortened: as §2

## O=C1CC(CSc2nnc(-c3ccncc3)o2)=NN1c1c2ccccc2nc2c(Cl)cc(Cl)cc12
[1]
  Activity: 30.6%
[2]
  Activity: 40.8%
[3]
  Activity: 42.4%
[4]
  Activity: 32.1%
[5]
  Activity: 33.5%
[6]
  LD50: > 1000 mg/kg

## CCCCC1C(=O)N(c2ccccc2)N(c2ccccc2)C1=O [PHENYLBUTAZONE]
[1]
  Activity: 31%
[3]
  Activity: 42.6%
[4]
  Activity: 31.4%
[7]
  Activity: 63.4%

## CC1=NN(c2c3ccccc3nc3ccccc23)C(=O)C1
[2]
  Activity: 10.8%
[5]
  Activity: 8.6%
[6]
  LD50: > 1000 mg/kg

## CC1=NN(c2c3ccccc3nc3ccc(Cl)cc23)C(=O)C1
[2]
  Activity: 13.5%
[5]
  Activity: 12.6%
[6]
  LD50: > 1000 mg/kg

## CC1=NN(c2c3ccccc3nc3ccc(Br)cc23)C(=O)C1
[2]
  Activity: 12.6%
[5]
  Activity: 12.9%
[6]
  LD50: > 1000 mg/kg

## O=C1CC(CBr)=NN1c1c2ccccc2nc2ccc(Cl)cc12
[2]
  Activity: 15.9%
[5]
  Activity: 16.4%
[6]
  LD50: > 1000 mg/kg

## COc1ccc2nc3ccccc3c(N3N=C(C)CC3=O)c2c1
[2]
  Activity: 11.5%
[5]
  Activity: 10.8%
[6]
  LD50: > 1000 mg/kg

## COc1cc(Cl)c2nc3ccccc3c(N3N=C(C)CC3=O)c2c1
[2]
  Activity: 14.4%
[5]
  Activity: 13.4%
[6]
  LD50: > 1000 mg/kg

## COc1cc(Cl)c2nc3ccccc3c(N3N=C(CBr)CC3=O)c2c1
[2]
  Activity: 18.6%
[5]
  Activity: 16.3%
[6]
  LD50: > 1000 mg/kg

## O=C1CC(CSc2nnc(-c3ccncc3)o2)=NN1c1c2ccccc2nc2ccc(Br)cc12
[2]
  Activity: 31.5%
[5]
  Activity: 28.8%
[6]
  LD50: > 1000 mg/kg

## O=C1CC(CBr)=NN1c1c2ccccc2nc2c(Cl)cc(Cl)cc12
[2]
  Activity: 20.7%
[5]
  Activity: 18.6%
[6]
  LD50: > 1000 mg/kg

## CC1=NN(c2c3ccccc3nc3c(Cl)cc(Cl)cc23)C(=O)C1
[2]
  Activity: 17.6%
[5]
  Activity: 14.7%
[6]
  LD50: > 1000 mg/kg

## O=C1CC(CSc2nnc(-c3ccncc3)o2)=NN1c1c2ccccc2nc2ccc(Cl)cc12
[2]
  Activity: 27.2%
[5]
  Activity: 30.6%
[6]
  LD50: > 1000 mg/kg

## COc1ccc2nc3ccccc3c(N3N=C(CBr)CC3=O)c2c1
[2]
  Activity: 13.5%
[5]
  Activity: 15.9%
[6]
  LD50: > 1000 mg/kg

## CC(=O)Oc1ccccc1C(=O)O [ASPIRIN]
[1]
  Activity: 30.2%
[3]
  Activity: 59.3%
[4]
  Activity: 30.25%
[7]
  Activity: 60.8%

## COc1ccc2nc3ccccc3c(N3N=C(CSc4nnc(-c5ccncc5)o4)CC3=O)c2c1
[2]
  Activity: 31.2%
[5]
  Activity: 29.7%
[6]
  LD50: > 1000 mg/kg

## O=C1CC(CBr)=NN1c1c2ccccc2nc2ccccc12
[2]
  Activity: 12.8%
[5]
  Activity: 13.2%
[6]
  LD50: > 1000 mg/kg

## O=C1CC(CBr)=NN1c1c2ccccc2nc2ccc(Br)cc12
[2]
  Activity: 17.1%
[5]
  Activity: 13.6%
[6]
  LD50: > 1000 mg/kg

## O=C1CC(CSc2nnc(-c3ccncc3)o2)=NN1c1c2ccccc2nc2ccccc12
[2]
  Activity: 24.1%
[5]
  Activity: 25.9%
[6]
  LD50: > 1000 mg/kg
